# Assay outcomes (PubChem BioAssay)
# Most compounds without a hit are left out; they make up all but 4.9% or so of the library.
# STAT1 act = STAT1 signaling activation | activation (% of control), % at 5.5 µM | NIH 3T3 STAT1-luciferase reporter, IFN-gamma, luminescence; 100% = IFN-gamma alone, no compound | AID 932 | 200,000 tested, 2.6% active;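 active = activation above the screen-wide mean activation plus 3 SD, cut at about 130% in these data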
# STAT1 blocker = reduces IFN-gamma driven STAT1 reporter signal. inhibition, % at 5.5 µM. NIH 3T3 STAT1-luciferase reporter, luminescence. 200,000 tested, 0.35% active. AID 920;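 active = inhibition above a set limit, the mean inhibition across all tested compounds plus 3 SD, cut at about 34% in these data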
# APP 5'UTR act = activates APP 5'UTR luciferase reporter. SH-SY5Y APP 5'UTR luciferase reporter, luminescence; zero percent = DMSO vehicle wells. activation, % at 2 µM. 190,000 tested, 1% active;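 active = activation above a set limit, based on mean plus 3 SD of controls, cut at about 140% in these data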
# STAT3 blocker = STAT3 signaling inhibition; U3A cells, IL-6 STAT3-luciferase reporter, luminescence; host cell line lacks STAT1; 190,000 tested, 0.89% active; inhibition, % at 5.5 µM;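 active = inhibition above the mean inhibition across all screened compounds plus 3 SD, cut at about 44% in these data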
# NF-kB expr up = NF-kB expression increase, human neuronal cells; NF-kB reporter expression; hits give high values; fold change at 12.5 µM; 190,000 tested, 1.6% active; AID 1239; in the data active = fold change above about 3.3
# STAT3 act = activators of IL-6 induced STAT3 signaling | AID 871 | activation (% of control), % at 5.6 µM | U3A cells, IL-6 STAT3-luciferase reporter, luminescence; 100% = signal with IL-6 EC80 alone | 190,000 tested, 0.91% active;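 active = activation above the screen-wide mean of compound activation plus 3 SD, cut at about 130% in these data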
#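 System – human U3A cells carrying STAT3-luciferase construct · Probe or stimulus – Interleukin-6, 33 ng/mL · Schedule – compound 1 h, then IL-6 6 h at 37 °C · Signal – luminescence from STAT3-driven luciferase reporter · Evaluation – percent of IL-6-only median luminescence · Benchmarks – IL-6-only high control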
# A number is an active result; 0 = inactive; - = no result given.
SMILES,STAT1 act,STAT1 blocker,APP 5'UTR act,STAT3 blocker,NF-kB expr up,STAT3 act
CC(=O)c1cccc(NC(=O)c2cnn3ccccc23)c1,129,0,-,0,3.4,0
Cc1ccc(C(=O)Nc2nc3ccccc3n2CCN2CCCC2)cc1,140.9,0,0,0,0,157.3
O=C(Cn1cnc([N+](=O)[O-])n1)NCc1ccccc1,0,0,0,0,0,0
Cc1ccc(CN2CCN(Cc3cnc(N4CCOCC4)s3)CC2CCO)cc1 (configuration not stated),0,0,0,0,0,0
N/C(=N\OC(=O)c1ccc(Cl)cc1Cl)c1cccnc1,129,0,0,0,6.3,0
CCOc1ccc(/C=C/C(=O)c2ccccc2)cc1OC,0,0,144.5,0,0,0
c1ccc2c(c1)CC/C2=N/Nc1nc2ccccc2[nH]1,137.4,0,180.0,0,3.4,0
Cc1nn(C)c(C)c1CNC(=O)c1cnn2c1NC(c1ccccc1)CC2C(F)(F)F (configuration not stated),0,0,0,0,0,0
Cc1ccc(C)c(NC(=S)Nc2cccnc2)c1,0,0,0,0,0,0
Cc1ccccc1N(CC(=O)N1CCOCC1)S(C)(=O)=O,0,0,0,0,0,0
Cc1ncc(CO)c(/C=N/NC(=S)Nc2ccc(F)cc2)c1O,0,0,0,0,0,0
CN(CC(=O)NCCc1ccc(F)cc1)Cc1cccc(Cl)c1,0,0,0,0,0,0
O=C(Nc1nc2ccccc2s1)c1ccc(F)cc1,0,0,173,0,9,0
NC(=O)CSCc1nc2ccccc2s1,0,0,0,0,0,135
CC(C)(C)C1CCc2c(C(=O)NNC(=O)/C=C/C(=O)O)csc2C1 (configuration not stated),0,0,0,0,0,0
Cc1ccc(NC(=O)Nc2nnc(-c3ccccc3)o2)cc1,0,0,0,0,0,0
CC(=O)Nc1cc(OC(C)=O)c2nonc2c1OC(C)=O,0,95,0,0,-,0
CCc1cccc(NC(=O)Cn2cc(C=O)c3ccccc32)c1,0,0,0,0,0,0
c1ccc(CCNc2ncnc3sccc23)nc1,0,0,0,0,0,0
Cc1ccsc1/C=C/C(=O)O,0,0,0,0,0,0
CCCC1(C(=O)OCC)NC(c2ccco2)C2C(=O)N(C)C(=O)C21 (configuration not stated),0,0,0,0,0,0
O=C(/C=C/c1cccs1)Nc1cccc(NC(=O)/C=C/c2cccs2)n1,0,0,0,0,0,0
Clc1ccccc1Cn1nnc(-c2ccccc2)n1,141,0,0,0,0,0
N/C(=N\OC(=O)C12CC3CC(CC(C3)C1)C2)c1ccccc1,0,0,0,0,0,0
CC1CCN(CCOc2ccc(OCc3ccccc3)cc2)CC1,0,0,0,0,0,0
SMILES,STAT1 act,STAT1 blocker,APP 5'UTR act,STAT3 blocker,NF-kB expr up,STAT3 act
Cn1ccs/c1=N\C(=O)Nc1ccccc1,141.4,0,0,0,0,0
N#C/C(=C\c1cc(Cl)cc(Cl)c1O)C(=O)NC1CCCCC1,0,0,0,0,0,0
Cc1cc(C)cc(OCC(=O)NCC2CCCO2)c1 (configuration not stated),0,0,0,0,0,0
Cc1cccc(C(=O)Nc2sc3c(c2C#N)CCCCC3)c1,0,0,178,0,3.6,0
Cc1ccc(-c2nn(-c3ccccc3)cc2C=O)o1,143,0,144,0,4.5,0
O=C1c2ccccc2S(=O)(=O)N1Cc1nc2ccccc2s1,0,51.9,0,61.4,0,0
COc1cccc(-c2nc(-c3ccc(NC(=O)c4cccnc4)cc3)no2)c1,0,0,0,0,0,0
COC(=O)CC(=O)CSc1nc2c(cc1C#N)CCCCC2,0,0,0,0,5,0
Cc1ccc(C)c(NC(=S)c2ccc3ccccc3n2)c1,129,0,0,0,0,154
O=c1c(=NNc2ccccc2Cl)c(=O)c2ccccc12,0,0,154,0,0,0
CCc1cc2c(=O)n(-c3ccc(C)cc3)cnc2s1,139,0,0,0,4.2,0
